Measured values as given in ChEMBL document CHEMBL3352113, “Cytoprotective pyridinol antioxidants as potential therapeutic agents for neurodegenerative and mitochondrial diseases” (Bioorg Med Chem, 2014).
Activity calls are given as the source filed them. The calls are words filed in the database; no cut-off is given here.

system: Lymphocyte; assay: Inhibition of oxidative stress-induced mitochondrial membrane depolarization in diethyl maleate-treated human lymphocytes obtained from FRDA patient assessed as cells with intact mitochondrial membrane potential at 250 nM pretreated for 16 hrs using TMRM by FACS analysis (reference value: 95%); format: functional; set-up: scale not given: the % may be the effect or the level left; conditions: not given

In order of rising Activity:
1. CCCCCCCCCCCCCCCCCCCc1c(C)c(N(C)C)nc(C)c1O  42%
2. CCCCCCCCCCCCCCCCc1c(C)c(N2CCC2)nc(C)c1O  72%

system: Lymphocyte; assay: Cytoprotective activity in human lymphocytes obtained from Leigh's syndrome patient assessed as viable cells at 0.1 uM after 16 hrs by trypan blue exclusion assay; format: functional; conditions: read-out: Activity
Summary of the method: (§1)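 Lymphocytes from FRDA or Leigh's syndrome patients, grown in RPMI-1640 with 15% fetal calf serum and 2 mM glutamine, kept in log phase. Test agents at 0.1, 0.5 and 2.5 µM; diethyl maleate (DEM) added to deplete glutathione and induce oxidative stress. Viability expressed relative to untreated cells (100%). Values are mean ± SD/SEM as tabulated.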

In order of rising viability at 0.1 µM:
1. CCCCCCCCCCCCCCCCCCCc1c(C)c(N(C)C)nc(C)c1O  8%
2. CCCCCCCCCCCCCCCCc1c(C)c(N2CCC2)nc(C)c1O  18%

species on record: Bos taurus; assay: Inhibition of bovine heart mitochondrial NADH oxidase complex I/III/IV assessed as remaining activity by spectrophotometry relative to untreated control; conditions: not given

With `CCCCCCCCCCCCCCCCc1c(C)c(N2CCC2)nc(C)c1O` the inhibition was “Dose-dependent effect”.
In the case of `CCCCCCCCCCCCCCCCCCCc1c(C)c(N(C)C)nc(C)c1O`, the inhibition is reported as “Dose-dependent effect”.

species on record: Bos taurus; assay: Inhibition of bovine heart mitochondrial NADH oxidase complex I/III/IV assessed as remaining activity at 5 uM by spectrophotometry relative to untreated control; conditions: not given

In order of falling Activity:
1. CCCCCCCCCCCCCCCCc1c(C)c(N2CCC2)nc(C)c1O  89%
2. CCCCCCCCCCCCCCCCCCCc1c(C)c(N(C)C)nc(C)c1O  83%

system: Lymphocyte; assay: Increase in ATP production in CoQ10-deficient lymphocytes (unknown origin) assessed as cellular ATP level at 25 uM after 48 hrs using luciferin-luciferase reaction by bioluminescence assay relative to control; format: functional; conditions: not given
Summary of the method: (§2)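 CoQ10-deficient lymphocyte line GM17932 grown in glucose-free RPMI 1640 with 25 mM galactose, 2 mM glutamine and 10% dialyzed FBS, forcing oxidative phosphorylation. Incubated with compounds at 5, 10 or 25 µM for 48 h. Total intracellular ATP measured by luciferin–luciferase reaction, expressed as % of untreated control.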

In order of rising Activity:
1. CCCCCCCCCCCCCCCCc1c(C)c(N2CCC2)nc(C)c1O  50%
2. CCCCCCCCCCCCCCCCCCCc1c(C)c(N(C)C)nc(C)c1O  86%

species on record: Bos taurus; assay: Inhibition of bovine heart mitochondrial NADH oxidase complex I/III/IV assessed as remaining activity at 10 uM by spectrophotometry relative to untreated control; conditions: not given

In order of rising Activity:
1. CCCCCCCCCCCCCCCCc1c(C)c(N2CCC2)nc(C)c1O  79%
2. CCCCCCCCCCCCCCCCCCCc1c(C)c(N(C)C)nc(C)c1O  81%

system: Lymphocyte; assay: Cytoprotective activity in human lymphocytes obtained from Leigh's syndrome patient assessed as viable cells at 2.5 uM after 16 hrs by trypan blue exclusion assay; format: functional; conditions: read-out: Activity; summary of the method: as §1

In order of falling viability at 2.5 µM:
1. CCCCCCCCCCCCCCCCc1c(C)c(N2CCC2)nc(C)c1O  92%
2. CCCCCCCCCCCCCCCCCCCc1c(C)c(N(C)C)nc(C)c1O  87%

system: Lymphocyte; assay: Cytoprotective activity in human lymphocytes obtained from FRDA patient assessed as viable cells at 0.1 uM after 16 hrs by trypan blue exclusion assay; format: functional; conditions: read-out: Activity; summary of the method: as §1

In order of rising viability at 0.1 µM:
1. CCCCCCCCCCCCCCCCCCCc1c(C)c(N(C)C)nc(C)c1O  20%
2. CCCCCCCCCCCCCCCCc1c(C)c(N2CCC2)nc(C)c1O  58%

species on record: Bos taurus; assay: Inhibition of bovine heart mitochondrial NADH oxidase complex I/III/IV assessed as remaining activity at 1 uM by spectrophotometry relative to untreated control; conditions: not given

In order of rising Activity:
1. CCCCCCCCCCCCCCCCc1c(C)c(N2CCC2)nc(C)c1O  95%
2. CCCCCCCCCCCCCCCCCCCc1c(C)c(N(C)C)nc(C)c1O  98%

system: Lymphocyte; assay: Inhibition of ROS generation in diethyl maleate-treated human lymphocytes obtained from FRDA patient compound pretreated at 100 to 500 nM for 16 hrs using DCFH-DA by FACS analysis; format: functional, cell-based; conditions: not given
Summary of the method: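 FRDA lymphocytes pretreated with compounds at 100, 250 and 500 nM for 16 h, then given DEM for 80 min to raise ROS. Stained with DCFH-DA for 15 min, then DCF fluorescence read by flow cytometry. Reported as % ROS scavenging; mean ± SEM of three experiments run in duplicate.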

With `CCCCCCCCCCCCCCCCc1c(C)c(N2CCC2)nc(C)c1O` the inhibition was “Active”.
With `CCCCCCCCCCCCCCCCCCCc1c(C)c(N(C)C)nc(C)c1O` the inhibition was “inactive”.

system: Lymphocyte; assay: Increase in ATP production in CoQ10-deficient lymphocytes (unknown origin) assessed as cellular ATP level at 10 uM after 48 hrs using luciferin-luciferase reaction by bioluminescence assay relative to control; format: functional; conditions: not given; summary of the method: as §2

In order of rising Activity:
1. CCCCCCCCCCCCCCCCc1c(C)c(N2CCC2)nc(C)c1O  76%
2. CCCCCCCCCCCCCCCCCCCc1c(C)c(N(C)C)nc(C)c1O  103%

system: Lymphocyte; assay: Cytoprotective activity in human lymphocytes obtained from FRDA patient assessed as viable cells after 16 hrs by trypan blue exclusion assay; format: functional, cell-based; conditions: not given; summary of the method: as §1

For `CCCCCCCCCCCCCCCCc1c(C)c(N2CCC2)nc(C)c1O`, the Activity was “Dose-dependent effect”.
With `CCCCCCCCCCCCCCCCCCCc1c(C)c(N(C)C)nc(C)c1O` the Activity was “Dose-dependent effect”.

system: Lymphocyte; assay: Inhibition of oxidative stress-induced mitochondrial membrane depolarization in diethyl maleate-treated human lymphocytes obtained from FRDA patient assessed as cells with intact mitochondrial membrane potential at 100 nM pretreated for 16 hrs using TMRM by FACS analysis (reference value: 95%); format: functional; set-up: scale not given: the % may be the effect or the level left; conditions: not given

In order of falling Activity:
1. CCCCCCCCCCCCCCCCc1c(C)c(N2CCC2)nc(C)c1O  55%
2. CCCCCCCCCCCCCCCCCCCc1c(C)c(N(C)C)nc(C)c1O  23%

system: not listed separately; assay: Metabolic stability in bovine liver microsomes at 25 uM after 30 mins by reverse phase HPLC analysis; format: ADME, Bos taurus; conditions: cattle, read-out: Stability
Summary of the method: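 Compounds incubated 30 min with activated bovine liver microsomes. Remaining parent compound quantified by reversed-phase HPLC and expressed as % recovered; mean ± SD.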

In order of rising remaining at 0.5 h, 25 µM:
1. CCCCCCCCCCCCCCCCCCCc1c(C)c(N(C)C)nc(C)c1O  50%
2. CCCCCCCCCCCCCCCCc1c(C)c(N2CCC2)nc(C)c1O  95%

system: Lymphocyte; assay: Cytoprotective activity in human lymphocytes obtained from FRDA patient assessed as viable cells at 0.5 uM after 16 hrs by trypan blue exclusion assay; format: functional; conditions: read-out: Activity; summary of the method: as §1

In order of rising viability at 0.5 µM:
1. CCCCCCCCCCCCCCCCCCCc1c(C)c(N(C)C)nc(C)c1O  50%
2. CCCCCCCCCCCCCCCCc1c(C)c(N2CCC2)nc(C)c1O  79%

system: Lymphocyte; assay: Inhibition of lipid peroxidation in diethyl maleate-treated human lymphocytes obtained from FRDA patient at 100 to 250 nM after 16 hrs using C11-BODIPY581/591 by FACS analysis; format: functional, cell-based; conditions: not given
Summary of the method: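 FRDA lymphocytes depleted of glutathione with DEM, probed with C11-BODIPY581/591. Green (oxidized) fluorescence read by flow cytometry at 490/510 nm. Median mean fluorescence taken relative to untreated control and converted to % lipid peroxidation scavenging; mean ± SEM, n = 3.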

For `CCCCCCCCCCCCCCCCc1c(C)c(N2CCC2)nc(C)c1O`, the inhibition was “Active”.
For `CCCCCCCCCCCCCCCCCCCc1c(C)c(N(C)C)nc(C)c1O`, the inhibition was “inactive”.

system: Lymphocyte; assay: Cytoprotective activity in human lymphocytes obtained from Leigh's syndrome patient assessed as viable cells after 16 hrs by trypan blue exclusion assay; format: functional, cell-based; conditions: not given; summary of the method: as §1

In the case of `CCCCCCCCCCCCCCCCc1c(C)c(N2CCC2)nc(C)c1O`, the Activity is reported as “Dose-dependent effect”.
With `CCCCCCCCCCCCCCCCCCCc1c(C)c(N(C)C)nc(C)c1O` the Activity was “Dose-dependent effect”.

system: Lymphocyte; assay: Increase in ATP production in CoQ10-deficient lymphocytes (unknown origin) assessed as cellular ATP level at 5 uM after 48 hrs using luciferin-luciferase reaction by bioluminescence assay relative to control; format: functional; conditions: not given; summary of the method: as §2

In order of rising Activity:
1. CCCCCCCCCCCCCCCCc1c(C)c(N2CCC2)nc(C)c1O  98%
2. CCCCCCCCCCCCCCCCCCCc1c(C)c(N(C)C)nc(C)c1O  106%

system: Lymphocyte; assay: Cytoprotective activity in human lymphocytes obtained from FRDA patient assessed as viable cells at 2.5 uM after 16 hrs by trypan blue exclusion assay; format: functional; conditions: read-out: Activity; summary of the method: as §1

In order of rising viability at 2.5 µM:
1. CCCCCCCCCCCCCCCCCCCc1c(C)c(N(C)C)nc(C)c1O  87%
2. CCCCCCCCCCCCCCCCc1c(C)c(N2CCC2)nc(C)c1O  92%

system: Lymphocyte; assay: Inhibition of oxidative stress-induced mitochondrial membrane depolarization in diethyl maleate-treated human lymphocytes obtained from FRDA patient assessed as cells with intact mitochondrial membrane potential at 500 nM pretreated for 16 hrs using TMRM by FACS analysis (reference value: 95%); format: functional; set-up: scale not given: the % may be the effect or the level left; conditions: not given

In order of falling Activity:
1. CCCCCCCCCCCCCCCCc1c(C)c(N2CCC2)nc(C)c1O  89%
2. CCCCCCCCCCCCCCCCCCCc1c(C)c(N(C)C)nc(C)c1O  64%

system: Lymphocyte; assay: Cytoprotective activity in human lymphocytes obtained from Leigh's syndrome patient assessed as viable cells at 0.5 uM after 16 hrs by trypan blue exclusion assay; format: functional; conditions: read-out: Activity; summary of the method: as §1

In order of falling viability at 0.5 µM:
1. CCCCCCCCCCCCCCCCc1c(C)c(N2CCC2)nc(C)c1O  95%
2. CCCCCCCCCCCCCCCCCCCc1c(C)c(N(C)C)nc(C)c1O  8%
